One block for each compound: values may come before it.
Key:
Format in all cases: functional
Mus musculus [1] = assay: Tumor weight on day 17 of C3H mammary adenocarcinoma 16/C in B6C3F1 female mice at 80 mg/kg by subcutaneous administration; settings: route intraperitoneal, in the assay text read “intraperitoneal administration” for “subcutaneous administration”
In short: (§1)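 C3H mammary adenocarcinoma 16/C, lung-passed in C3H female mice. Freshly harvested 2- to 4-mm3 fragments were implanted subcutaneously into 18- to 20-g B6C3F1 females on day 0, and the mice were randomized the next day. Drugs were dissolved in 0.2 M phosphate buffer and given ip once daily on days 1-9; controls received 0.2 mL buffer. Tumor weight was estimated from caliper length and width by […].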

Mus musculus [2] = assay: Animals with palpable tumors on day 17 at 80 mg/kg by subcutaneous administration in B6C3F1 female mice; 6/6; settings: route intraperitoneal, in the assay text read “intraperitoneal administration” for “subcutaneous administration”; in short: as §1
Mus musculus [3] = assay: Change in weight on day 9 of mammary adenocarcinoma 16/C in B6C3F1 female mice at 40 mg/kg […]; in short: as §1
Mus musculus [4] = assay: Percentage growth inhibition of mammary adenocarcinoma 16/C in B6C3F1 female mice at 40 mg/kg dose […]; settings: sc; in short: as §1
Mus musculus [5] = assay: Percentage growth inhibition of mammary adenocarcinoma 16/C in B6C3F1 female mice at 80 mg/kg dose […]; settings: sc; in short: as §1
L1210 = assay: Effective dose that produced 50% inhibition of L1210 Leukemia cell growth in culture; settings: Mus musculus, read-out: ED50 (the source's name)
In short: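 The value is the drug concentration in the culture medium that gave 50% inhibition of L1210 leukemia cell growth, relative to untreated controls, after a 48-h incubation. Results are mean ± standard error.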

Mus musculus [6] = assay: Change in weight on day 9 of mammary adenocarcinoma 16/C in B6C3F1 female mice at 80 mg/kg […]; in short: as §1
Mus musculus [7] = assay: Tumor weight on day 17 of C3H mammary adenocarcinoma 16/C in B6C3F1 female mice at 40 mg/kg […]; in short: as §1
Mus musculus [8] = assay: Animals with palpable tumors on day 17 at 40 mg/kg by subcutaneous administration in B6C3F1 female mice; 6/6; settings: route intraperitoneal, in the assay text read “intraperitoneal administration” for “subcutaneous administration”; in short: as §1
Mus musculus [9] = assay: Change in weight of mammary adenocarcinoma 16/C in B6C3F1 female mice at 100 mg/kg […] on day 9; in short: as §1
Mus musculus [10] = assay: Tumor weight of C3H mammary adenocarcinoma 16/C in B6C3F1 female mice at 100 mg/kg by subcutaneous administration on day 17; settings: route intraperitoneal, in the assay text read “intraperitoneal administration” for “subcutaneous administration”; in short: as §1
Mus musculus [11] = assay: Tumor weight of C3H mammary adenocarcinoma 16/C in B6C3F1 female mice at 50 mg/kg by subcutaneous administration on day 17; settings: route intraperitoneal, in the assay text read “intraperitoneal administration” for “subcutaneous administration”; in short: as §1
Mus musculus [12] = assay: Percentage growth inhibition of mammary adenocarcinoma 16/C in B6C3F1 female mice at the dose of 50 mg/kg by subcutaneous administration; settings: ip, in the assay text read “intraperitoneal administration” for “subcutaneous administration”; in short: as §1
Mus musculus [13] = assay: Percentage growth inhibition of mammary adenocarcinoma 16/C in B6C3F1 female mice at the dose of 100 mg/kg by subcutaneous administration; settings: ip, in the assay text read “intraperitoneal administration” for “subcutaneous administration”; in short: as §1
Mus musculus [14] = assay: Change in weight of mammary adenocarcinoma 16/C in B6C3F1 female mice at 50 mg/kg […] on day 9; in short: as §1
Mus musculus [15] = assay: Animals with palpable tumors on day 17 at the dose of 50 mg/kg by […] in 6 B6C3F1 female mice; 6/6 animals were with palpable tumors.; in short: as §1
Mus musculus [16] = assay: Animals with palpable tumors on day 17 at the dose of 100 mg/kg by […] in 6 B6C3F1 female mice; 6/6 animals were with palpable tumors.; in short: as §1
Mus musculus [17] = assay: Animals with palpable tumors on day 17 after subcutaneous administration in 6 B6C3F1 female mice; 5/6 animals were with palpable tumors.; settings: in the assay text read “intraperitoneal administration” for “subcutaneous administration”; in short: as §1
Mus musculus [18] = assay: Change in weight of mammary adenocarcinoma 16/C in B6C3F1 female mice by subcutaneous administration on day 9; in short: as §1
Mus musculus [19] = assay: Tumor weight of C3H mammary adenocarcinoma 16/C in B6C3F1 female mice at 80 mg/kg by subcutaneous administration on day 17; settings: route intraperitoneal, in the assay text read “intraperitoneal administration” for “subcutaneous administration”; in short: as §1
Mus musculus [20] = species on record: Mus musculus; assay: Percentage growth inhibition of mammary adenocarcinoma 16/C in B6C3F1 female mice; in short: as §1

Compound: Nc1cc2ncn([C@H]3C[C@H](O)[C@@H](CO)O3)c2c(O)n1
Delta weight (Mus musculus [9]): 0.95
Tumor weight (Mus musculus [10]): 3.5 g
Tumor weight (Mus musculus [11]): 2.95 g
inhibition in vivo at 50 mg/kg (Mus musculus [12]): 18.1%
inhibition in vivo at 100 mg/kg (Mus musculus [13]): 2.8%
Delta weight (Mus musculus [14]): 0.72
Animals with palpable tumor (Mus musculus [15]): 6
EC50 (L1210): 950 µM
Animals with palpable tumor (Mus musculus [16]): 6

Compound: Nc1cc2ncn([C@@H]3O[C@H](CO)[C@@H](O)[C@H]3O)c2c(=O)[nH]1
EC50 (L1210): 750 µM

Compound: Nc1cc2[nH]cnc2c(=O)[nH]1 [DEZAGUANINE]
Animals with palpable tumor (Mus musculus [17]): 5
Delta weight (Mus musculus [18]): 0.06
Tumor weight (Mus musculus [19]): 0.25 g
EC50 (L1210): 11 µM
Inhibition (Mus musculus [20]): 93.1%

The next compounds have a lower EC50 (L1210) than those just listed; values first:

EC50 (L1210): 9 µM
Compound: Nc1cc2c(ncn2[C@H]2C[C@H](O)[C@@H](CO)O2)c(O)n1
Tumor weight (Mus musculus [1]): 1.09 g
Animals with palpable tumor (Mus musculus [2]): 6
Delta weight (Mus musculus [3]): 0.58
inhibition in vivo at 40 mg/kg (Mus musculus [4]): 25%
inhibition in vivo at 80 mg/kg (Mus musculus [5]): 69.7%
Delta weight (Mus musculus [6]): 1.2
Tumor weight (Mus musculus [7]): 2.7 g
Animals with palpable tumor (Mus musculus [8]): 6

EC50 (L1210): 7 µM
Compound: Nc1cc2c(ncn2[C@@H]2O[C@H](CO)[C@@H](O)[C@H]2O)c(=O)[nH]1

From ChEMBL document CHEMBL1122488, “synthesis and antitumor activity of 2-deoxyribofuranosides of 3-deazaguanine” (1983)
